# Experimental data published in ChEMBL document CHEMBL1154220, “Inhibitors of aldose reductase and formation of advanced glycation end-products in moutan cortex (Paeonia suffruticosa)” (J Nat Prod, 2009).
# Tests used:
# [1] = target: Aldo-keto reductase family 1 member B1 (Rattus norvegicus, UniProt P07943); assay: Inhibition of Sprague-Dawley rat lens aldose reductase by spectrofluorimetry; assay type: single protein
# In short: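 Crude enzyme: supernatant of lenses from 8-week-old rats (250-280 g), homogenized in 135 mM Na/K phosphate pH 7.0 with 0.5 mM PMSF and 10 mM 2-mercaptoethanol, spun 14 000 rpm 30 min. NADP converted to fluorophore with NaOH/imidazole at 60 °C for 10 min, read ex 360/em 460 nm. IC50 from dose-response curves, triplicate, mean ± SE.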
# [2] = Inhibition of advanced glycation end product formation after 14 day in phosphate buffer at pH7.4 by spectrofluorimetry; assay type: physicochemical
# In short: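 BSA (10 mg/mL stock) in 50 mM phosphate pH 7.4 with 0.02% sodium azide, plus 0.2 M fructose and glucose, incubated with serially diluted samples at 37 °C for 14 days in screw-cap tubes. Aminoguanidine served as reference. Fluorescence read at ex 350/em 450 nm. IC50 from dose-response curves, triplicate, mean ± SE.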
SMILES,IC50 [1] [µM],IC50 [2] [µM]
CCCCO[C@]12C[C@]3(C)OC(O1)[C@]1(COC(=O)c4ccccc4)[C@@H]2C[C@@]31O[C@@H]1O[C@H](CO)[C@@H](O)[C@H](O)[C@H]1O,36.2,10.8
CO[C@H]1O[C@@]2(C)CC(=O)[C@H]3C[C@]2(O[C@@H]2O[C@H](COC(=O)c4ccccc4)[C@@H](O)[C@H](O)[C@H]2O)[C@]13COC(=O)c1ccccc1,> 50,> 500
Cc1cc2c(cc1O)[C@@H](CO)CO2,> 50,177
C[C@@]12C[C@@]3(O)OC(O1)[C@]1(COC(=O)c4ccc(O)cc4)[C@@H]3C[C@@]21O[C@H]1O[C@H](COC(=O)c2ccccc2)[C@@H](O)[C@H](O)[C@H]1O,> 50,> 500
C[C@@]12C[C@@]3(O)OC(O1)[C@]1(COC(=O)c4ccc(O)cc4)[C@@H]3C[C@@]21O[C@@H]1O[C@H](COC(=O)c2ccccc2)[C@@H](O)[C@H](O)[C@H]1O,> 50,> 500
C=C1CC[C@]2(C(=O)O)CC[C@]3(C)C(=CC[C@@H]4[C@@]5(C)CC[C@H](O)[C@@](C)(CO)[C@@H]5CC[C@]43C)[C@@H]2C1,28.8,> 500
CO[C@@]12C[C@@H]3C(=O)[C@@](C)(C1)OC(O2)[C@H]3COC(=O)c1ccccc1,> 50,> 500
O=C(O)CC1(CC(=O)O)CCCC1,31.8,–
C[C@@]12C[C@@]3(O)O[C@@H](O1)[C@]1(COC(=O)c4ccccc4)[C@@H]3C[C@]12O[C@@H]1O[C@H](COC(=O)c2ccccc2)[C@@H](O)[C@H](O)[C@H]1O [BENZOYLPAEONIFLORIN],> 50,> 500
N=C(N)NN [PIMAGEDINE],–,1030

# Next, values leading:
IC50 [1] [µM],IC50 [2] [µM],SMILES
44.6,11.3,C[C@@]12C[C@@]3(O)O[C@@H](O1)[C@]1(COC(=O)c4ccccc4)[C@@H]3C[C@]12O[C@@H]1O[C@H](COC(=O)c2cc(O)c(O)c(O)c2)[C@@H](O)[C@H](O)[C@H]1O [GALLOYLPAEONIFLORIN]
> 50,> 500,C[C@@]12C[C@@]3(O)OC(O1)[C@]1(COC(=O)c4ccccc4)[C@@H]3C[C@@]21O[C@@H]1O[C@H](COC(=O)c2ccc(O)cc2)[C@@H](O)[C@H](O)[C@H]1O [NUDANPINOSIDE H]
> 50,> 500,C[C@@]12C[C@@]3(O)O[C@@H](O1)[C@]1(COC(=O)c4ccc(O)cc4)[C@H]3C[C@@]12O[C@@H]1O[C@H](CO)[C@@H](O)[C@H](O)[C@H]1O [OXYPAEONIFLORIN]
> 50,> 500,C[C@@]12CC(=O)[C@H]3C[C@]1(O)O[C@H](O2)[C@@H]3COC(=O)c1ccccc1 [PAEONIFLORIGENONE]
> 50,> 500,C[C@@]12C[C@@]3(O)O[C@@H](O1)[C@]1(COC(=O)c4ccccc4)[C@H]3C[C@@]12O[C@@H]1O[C@H](CO)[C@@H](O)[C@H](O)[C@H]1O [PAEONIFLORIN]
> 50,> 500,COc1ccc(C(C)=O)c(O[C@@H]2O[C@H](CO[C@@H]3OC[C@H](O)[C@H](O)[C@H]3O)[C@@H](O)[C@H](O)[C@H]2O)c1 [PAEONOLIDE]
> 50,> 500,COc1ccc(C(C)=O)c(O)c1 [PAEONOL]
11.4,> 500,CC1(C)[C@@H](O)CC[C@]2(C)[C@H]3C=CC4=C(O)C(=O)C(=O)[C@@]4(C)[C@]3(C)CC[C@@H]12 [PALBINONE]
